# Assay outcomes as filed in PubChem.
# Hits are enriched below; roughly 2.8% of the tested compounds scored in any of these assays.
# m5-HT2A agonist – agonists of mouse serotonin 5-HT2A receptor (HTR2A) | activation, % at 7.6 µM | CHO-K1 mHTR2A beta-arrestin complementation, luminescence; percent of 30 µM serotonin response | P35363 | hit rate 0.66% among 360,000;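 active means activation above a run cutoff, the mean activation of all tested compounds plus 3 SD, cut at about 14% in these data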;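 further: 0% = plate median of compound wells and 100% = 30 µM serotonin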
# Target sequence (P35363 whole entry, looked up): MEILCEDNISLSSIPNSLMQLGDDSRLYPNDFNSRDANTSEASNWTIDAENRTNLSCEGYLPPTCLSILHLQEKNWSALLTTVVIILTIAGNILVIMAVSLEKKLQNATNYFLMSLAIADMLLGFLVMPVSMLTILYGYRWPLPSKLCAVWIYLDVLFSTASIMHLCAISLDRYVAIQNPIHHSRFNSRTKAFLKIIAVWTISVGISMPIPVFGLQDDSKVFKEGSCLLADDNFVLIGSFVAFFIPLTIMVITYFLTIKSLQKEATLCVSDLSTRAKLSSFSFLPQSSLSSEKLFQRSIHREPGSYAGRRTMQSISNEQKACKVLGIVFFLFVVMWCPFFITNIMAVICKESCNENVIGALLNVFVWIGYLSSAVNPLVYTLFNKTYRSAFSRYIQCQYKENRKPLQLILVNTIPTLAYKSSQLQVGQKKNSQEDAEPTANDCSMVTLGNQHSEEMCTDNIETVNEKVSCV
# MC4R ag barr – agonists of human melanocortin 4 receptor (MC4R) beta-arrestin. P32245. U2OS MC4R beta-arrestin complementation, luminescence; percent of melanotan II response, DMSO zero. activation, % at 8.9 µM. hit rate 0.98% among 360,000. AID 540308;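 active means activation above a per-plate cutoff, the mean activation of sample wells on that plate plus 3 SD, cut at about 8% in these data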
# EBI2 block – antagonists of human EBI2 receptor; P32249; EBI2 beta-arrestin recruitment, luminescence, 7a,25-OHC stimulated; inhibition, % at 5 µM; hit rate 0.81% among 360,000; in the data active means inhibition above about 38%;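 further: enzyme fragment complementation signal reports receptor beta-arrestin coupling in cells; 0% = agonist plus DMSO wells and 100% = wells without agonist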
# MC4R antag cAMP – antagonists of human melanocortin 4 receptor (MC4R); P32245; MC4R-expressing cells, MTII-stimulated cAMP, LANCE TR-FRET; inhibition, % at 6.5 µM; hit rate 0.48% among 360,000;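 active means inhibition above its plate's cutoff, the mean of tested wells on that plate plus 3 SD, cut at about 29% in these data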;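 further: 0% = Melanotan II alone and 100% = Melanotan II plus saturating MCL0020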
#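 material = U2OS cells stably expressing human melanocortin 4 receptor (MC4R) | also added = Melanotan II challenge | dosing = single nominal compound dose of 6.5 µM | detection = TR-FRET with Eu-cAMP and labeled anti-cAMP, 671 nm | replication = singlicate | timing = compound 30 min, challenge 1 h, detection 1 h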
# U2OS cAMP counter – counter-screen for MC4R antagonists: nonselective cAMP signaling inhibitors; hit rate 26% among 1,600; shares compounds with MC4R antag cAMP; inhibition, % at 6.5 µM; parental U2OS, forskolin cAMP, LANCE TR-FRET; AID 602193;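 active means mean inhibition over triplicates above the low-control well mean plus 3 SD, set per campaign, cut at about 13% in these data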;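 further: signal is single emission at 671 nm which falls as cellular cAMP rises; 0% = forskolin-stimulated wells and 100% = buffer without forskolin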
# MC4R antag conf – human MC4R cAMP antagonism confirmation; shares compounds with MC4R antag cAMP; MC4R-expressing cells, MTII-stimulated cAMP, TR-FRET; inhibition, % at 6.5 µM; hit rate 27% among 1,600; AID 602195; in the data active means inhibition above about 29%;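 further: 0% = agonist stimulated wells alone and 100% = agonist stimulated wells plus saturating reference antagonist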
# * hit, by the source's call; x = not tested or not shown.
SMILES,m5-HT2A agonist,MC4R ag barr,EBI2 block,MC4R antag cAMP,U2OS cAMP counter,MC4R antag conf
O=C(Nc1cc(Cl)ncn1)c1ccccc1,-1,0,1,30*,17*,38*
COc1ccc(Nc2nc(N/N=C/c3ccc(N(C)C)cc3)nc(C)c2[N+](=O)[O-])cc1,1,8,4,-10,x,x
Cc1ccccc1C1(O)c2ccccc2-c2ccccc21,-1,7,12,3,x,x
CN1N=C(c2ccc(Cl)cc2)CC(c2ccc(Cl)cc2)C1=O (stereo not given),1,1,41,4,x,x
O=C(CNC(=O)c1ccc(Cl)cc1)c1ccc(Br)cc1,-2,5,8,2,x,x
CCc1ccc(-c2nc3ccc(Br)cc3c(C(=O)O)c2C)s1,0,-1,-9,133*,102*,182*
O=C(Nc1cccc(OC(F)(F)F)c1)c1cccc2c(-c3cccnc3)coc12,3,2,6,-2,x,x
CC(C)C[C@H]1CN([C@@H](CC(C)C)CN2CCC[C@@H]2CN2C(=S)NC[C@@H]2Cc2ccc(O)cc2)C(=S)N1CCc1ccccc1,-5,x,31,x,x,x
Nc1ccc(C(=O)NN2C(=O)[C@H](Cl)C2c2ccc(Cl)cc2)cc1 (stereo not given in full),-4,0,-3,37*,22*,19
CN(C)c1cc(Nc2ccc(O)cc2)c([N+](=O)[O-])c2nonc12,-3,-2,-2,7,x,x
CNC(=O)C(C)c1ncc(C(F)(F)F)cc1Cl (stereo not given),-3,1,-17,31*,1,-8
CCCCNc1c(-c2cccc(-c3ccc(OC)cc3)c2)nc2ccc(C)cn12,12,3,-95,40*,15*,41*
CC1(C(=O)NS(=O)(=O)c2cccc(Cl)c2)CCN1C(=O)Cc1ccc(-c2ccccc2)cc1 (stereo not given),5,-2,0,3,x,x
CCOC(=O)c1c(NC(=S)Nc2ccccc2)sc2c1CC(C)(C)SC2,-1,-4,19,35*,2,16
CC1(C(=O)OCC(=O)Nc2ccc(C(N)=O)cc2)CC1(Cl)Cl (stereo not given),2,0,11,18,x,x
COc1ccc(S(=O)(=O)N[C@@H](Cc2ccccc2)C(=O)N2CC[C@@]3(O)CCCC[C@H]3C2)cc1,1,-1,-9,5,x,x
CCOC(=O)c1c(-c2ccccc2)csc1NC(=O)COc1ccc2c(C)cc(=O)oc2c1,0,0,-27,30*,1,1
O=C(NCCS(=O)(=O)N1CCN(c2cccc(Cl)c2)CC1)c1cc(=O)c2ccccc2o1,-1,-2,4,12,x,x
O=C(OC1CCOC1=O)C1CCN(S(=O)(=O)c2ccccc2)CC1 (stereo not given),6,-1,0,35*,18*,43*
CN(Cc1ccccc1)C(=C(Cl)Cl)/C(=C1/NCCN1C)[N+](=O)[O-],-2,-1,-10,39*,2,3
COC(=O)C1(C(=O)OC)C[C@H](c2cccs2)N(Cc2ccccc2OC)[C@@H]1c1ccc(F)cc1,-12,x,31,x,x,x
COc1ccc(-c2nc3c(c(=O)[nH]c(=O)n3Cc3ccccc3)n2C)cc1,-6,0,10,4,x,x
Cc1ccc(NC(=O)CN(C)C2CCCCC2)cc1Br,-5,2,11,2,x,x
OC[C@@H]1CN(Cc2cccs2)C[C@H](n2cnc3c(N4CCCC4)ncnc32)O1,3,-1,-2,-1,x,x
CNC(=O)c1cc(Oc2ccc(NC(=O)Nc3ccc(Cl)c(C(F)(F)F)c3)cc2)ccn1,-15,1,-8,47*,4,40*
O=C(O)c1cc(-c2cccnc2)nc2ccc(Br)cc12,-1,-1,2,49*,42*,68*
CN1CCCN(C(=O)/C=C/c2ccc(F)cc2)CC1,-2,-1,15,1,x,x
Cc1ccc(CS(=O)(=O)c2ncc(Cl)c(C(=O)Nc3nnc(C(C)C)s3)n2)cc1,-1,-1,38,51*,24*,41*
COc1ccc([N+](=O)[O-])c(S(=O)(=O)c2ccccc2)n1,-7,-4,-4,29*,29*,25
O=C(Nc1cnn(Cc2ccc(F)cc2)c1)c1cnccn1,4,0,-9,0,x,x
